Measured values: ChEMBL document CHEMBL5365527, “Structure-Guided Design of Nurr1 Agonists Derived from the Natural Ligand Dihydroxyindole” (J Med Chem, 2023)
Active and inactive are the calls of the source. The rule behind the calls is not given here.

Columns and labels:
[1] = test system: HEK-293T; experiment: Cytotoxicity against human HEK293T cells co-transfected with Gal4-fused human Nurr1 LBD and pFR-Luc/pRL-SV40 assessed as decrease in renilla luciferase activity at 100 uM incubated for 16 hrs by Dual-Glo luciferase assay relative to control
[2] = target: Nuclear receptor subfamily 4 group A member 2 (Rattus norvegicus) (UniProt Q07917); experiment: Agonist activity at Nurr1 in rat N27 cells assessed as increase in SOD1 mRNA expression level at 30 to 100 uM incubated for 16 hrs by qPCR analysis; assay type: cell-based; details: filed as agonist, dose 30-100 µM
Method in brief: (§1)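 Rat N27 dopaminergic cells in RPMI 1640 with 10% FCS, switched to 0.2% FCS 7 h after seeding and held 24 h more. Stimulated 16 h with compound in 0.1% DMSO, with 0.1% DMSO as vehicle control. Total RNA was heat-linearized at 65 °C before reverse transcription. SYBR green qPCR ran 40 cycles with a melt curve. Target mRNA normalized to GAPDH by ΔCt, expressed relative to vehicle.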

[3] = target: Nuclear receptor subfamily 4 group A member 2 (Rattus norvegicus) (UniProt Q07917); experiment: Agonist activity at Nurr1 in rat N27 cells assessed as increase in SOD2 mRNA expression level at 30 to 100 uM incubated for 16 hrs by qPCR analysis; assay type: cell-based; details: filed as agonist, dose 30-100 µM
Method in brief: as §1

[4] = target: Nuclear receptor subfamily 4 group A member 2 (Rattus norvegicus) (UniProt Q07917); experiment: Agonist activity at Nurr1 in rat N27 cells assessed as increase in TH mRNA expression level at 30 to 100 uM incubated for 16 hrs by qPCR analysis; assay type: cell-based; details: filed as agonist, dose 30-100 µM
Method in brief: as §1

[5] = target: Nuclear receptor subfamily 4 group A member 2 (Rattus norvegicus) (UniProt Q07917); experiment: Agonist activity at Nurr1 in rat N27 cells assessed as increase in VMAT mRNA expression level at 30 to 100 uM incubated for 16 hrs by qPCR analysis; assay type: cell-based; details: filed as agonist, dose 30-100 µM
Method in brief: as §1

[6] = target: T1, Nuclear receptor subfamily 4 group A member 2 (Homo sapiens, UniProt P43354); experiment: Agonist activity at Gal4-fused human Nurr1 LBD transfected in human HEK293T cells co-transfected with pFR-Luc/pRL-SV40 assessed as activation of luciferase activity incubated for 16 hrs by Dual-Glo luciferase assay
[7] = test system: HEK-293T; experiment: Cytotoxicity against human HEK293T cells assessed as reduction in cell viability at 100 uM incubated for 24 hrs by WST-8 assay; assay type: toxicity, cell-based
Method in brief: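 HEK293T cells were seeded on collagen G-coated wells, 10,000 per well, and after 24 h exposed to compound in Opti-MEM with 0.1% DMSO for 24 h; 0.1% DMSO alone served as untreated control. Metabolic activity was read by WST-8 (10%, 4 h) absorbance at 450 nm. Four biologically independent repeats.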

[8] = target: T1, Nuclear receptor subfamily 4 group A member 2; experiment: Binding affinity to Nurr1 LBD (unknown origin) at 200 uM by Isothermal titration calorimetry
[9] = Glutathione reactivity at pH 7.4 assessed as compound remaining at 125 uM incubated upto 24 hrs by LC-UV-ESI-MS analysis; assay type: physicochemical; details: pH 7.4, 24 h
Method in brief: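 Compound (125 μM final) was shaken at 37 °C with 2.5 mM glutathione in PBS pH 7.4 (1% DMSO final). Aliquots at 0, 6, 18 and 24 h were diluted in mobile phase containing an internal standard. They were analyzed by reversed-phase LC with UV at 254 nm and positive ESI-MS in SIM mode. AUC was corrected to the internal standard. Run three times.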

[10] = target: T1, Nuclear receptor subfamily 4 group A member 2; experiment: Binding affinity to Nurr1 LBD (unknown origin) assessed as dissociation constant by Isothermal titration calorimetry
[11] = test system: HEK293T; experiment: (§2) Agonist activity at Nurr1 LBD (unknown origin) transfected in human HEK293T cells co-transfected with pFR-Luc/pRL-SV40 assessed as maximum activation of luciferase activity at 1 uM incubated for 16 hrs in presence of 5-Chloro-N-{5-chloro-2-[2-(dimethylamino)ethoxy]phenyl}-1H-indole-6-carboxamide by Gal4 hybrid reporter gene assay relative to control; assay type: cell-based; details: filed as agonist
Method in brief: (§3)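 Gal4–Nurr1 LBD hybrid reporter assay in HEK293T cells (DMEM high glucose, 10% FCS, 37 °C, 5% CO2), transiently transfected with pFA-CMV-hNurr1-LBD, pFR-Luc reporter and pRL-SV40 control. Treatment began 5 h after transfection, 16 h in Opti-MEM with 0.1% DMSO, read by dual luciferase. Firefly/Renilla ratio ×1000 gave RLU; fold activation taken vs untreated control. At least three independent experiments, each in duplicate.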

[12] = test system: HEK293T; experiment: as §2, with “7-Chloro-N-{5-chloro-2-[2-(dimethylamino)ethoxy]phenyl}quinolin-4-amine” for “5-Chloro-N-{5-chloro-2-[2-(dimethylamino)ethoxy]phenyl}-1H-indole-6-carboxamide”; assay type: cell-based; details: filed as agonist
Method in brief: as §3

Chain of Nuclear receptor subfamily 4 group A member 2 (Rattus norvegicus) (Q07917 whole entry): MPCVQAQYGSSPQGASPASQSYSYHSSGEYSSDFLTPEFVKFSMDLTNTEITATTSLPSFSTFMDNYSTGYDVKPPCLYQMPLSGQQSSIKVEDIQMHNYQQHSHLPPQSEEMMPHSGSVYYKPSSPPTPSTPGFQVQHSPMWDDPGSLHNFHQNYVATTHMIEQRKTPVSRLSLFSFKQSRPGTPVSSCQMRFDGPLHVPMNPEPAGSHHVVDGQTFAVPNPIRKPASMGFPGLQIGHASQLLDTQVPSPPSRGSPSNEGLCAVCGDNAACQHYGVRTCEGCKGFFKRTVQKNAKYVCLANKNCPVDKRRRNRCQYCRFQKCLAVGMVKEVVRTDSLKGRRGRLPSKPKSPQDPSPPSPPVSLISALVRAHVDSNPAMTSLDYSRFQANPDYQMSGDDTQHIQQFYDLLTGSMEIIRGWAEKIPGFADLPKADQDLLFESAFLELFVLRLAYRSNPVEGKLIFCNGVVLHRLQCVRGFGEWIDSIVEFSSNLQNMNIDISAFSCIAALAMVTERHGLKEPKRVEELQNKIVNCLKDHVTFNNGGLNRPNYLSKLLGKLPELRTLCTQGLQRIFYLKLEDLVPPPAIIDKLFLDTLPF
T1 sequence (P43354 whole entry, the tested form may be a part): as the sequence (Q07917 whole entry) above, with S131T, R182P, D354E counted along it

Compound	Activity [1]	other results
O=C(NCCNC1CCCCC1)c1cc2[nH]ccc2cc1Cl	Non-Toxic	–
Clc1ccc2[nH]ccc2c1	–	Activity [2]: Dose-Dependent Effect; Activity [3]: Dose-Dependent Effect; Activity [4]: Dose-Dependent Effect; Activity [5]: Dose-Dependent Effect; EC50 [6]: 40 µM
NCC1CCN(Cc2ccccc2)CC1	Non-Toxic	–
NC(=O)CC1(NC(=O)c2cc3[nH]ccc3cc2Cl)CCCCC1	Non-Toxic	–
NC1CCC(CC2CCC(NC(=O)c3cc4[nH]ccc4cc3Cl)CC2)CC1 (stereo not given)	Toxic	–
O=C(NCCC12CCCN1CCC2)c1cc2[nH]ccc2cc1Cl	Non-Toxic	–
NCc1ccc2[nH]ncc2c1	Non-Toxic	–
CC1CCN(CCCNC(=O)c2cc3[nH]ccc3cc2Cl)CC1	Non-Toxic	Activity [7]: Non-Toxic; Activity [8]: inactive
CN(C)CCOc1ccc(Cl)cc1NC(=O)c1cc2[nH]ccc2cc1Cl	Non-Toxic	Activity [7]: Non-Toxic; Stability [9]: Stable
CN(C)Cc1ccccc1CNC(=O)c1cc2[nH]ccc2cc1Cl	Non-Toxic	–
CN1CCC(CNC(=O)c2cc3[nH]ccc3cc2Cl)(c2ccccc2)CC1	Non-Toxic	–
CN(C)C(CNC(=O)c1cc2[nH]ccc2cc1Cl)c1ccc(F)cc1 (stereo not given)	Non-Toxic	–
NC1CCC(CC2CCC(N)CC2)CC1 (stereo not given)	Non-Toxic	–
CN(C)CCOc1ccc(Cl)cc1N	Non-Toxic	–
CN1CCC(Nc2ccccc2N)CC1	Toxic	–
O=C(NCc1ccc2[nH]ncc2c1)c1cc2[nH]ccc2cc1Cl	Toxic	–
NCCc1c[nH]c2ccc(F)cc12	Non-Toxic	–
CN1CCC(CN)(c2ccccc2)CC1	Non-Toxic	–
CN(C)C(CN)c1ccc(F)cc1 (stereo not given)	Non-Toxic	–
CCN(CC)C1CCC(N)CC1 (stereo not given)	Non-Toxic	–
O=C(NCc1ccc2cc[nH]c2c1)c1cc2[nH]ccc2cc1Cl	Non-Toxic	–
O=C(NCCN1CCC2CCCCC2C1)c1cc2[nH]ccc2cc1Cl (stereo not given)	Non-Toxic	Activity [7]: Non-Toxic; Kd [10]: 3.2 µM; EC50 [6]: 12 µM
Nc1cc(CNC(=O)c2cc3[nH]ccc3cc2Cl)cc(C(F)(F)F)c1	Toxic	–
CN(C)CCc1ccc(CNC(=O)c2cc3[nH]ccc3cc2Cl)cc1	Non-Toxic	–
O=C(NCC1CCN(Cc2ccccc2)CC1)c1cc2[nH]ccc2cc1Cl	Non-Toxic	–
CN1CCC(Nc2ccccc2NC(=O)c2cc3[nH]ccc3cc2Cl)CC1	Non-Toxic	–

Compound	Activity [1]	other results
NCCNC1CCCCC1	Non-Toxic	–
O=C(NCCc1c[nH]c2ccc(F)cc12)c1cc2[nH]ccc2cc1Cl	Toxic	–
CC(C)N1CCC(N)CC1	Non-Toxic	–
CC(C)N1CCC(NC(=O)c2cc3[nH]ccc3cc2Cl)CC1	Non-Toxic	Activity [7]: Non-Toxic; Activity [8]: inactive
CN(C)Cc1ccccc1CN	Non-Toxic	–
O=C(Nc1ccccc1NCCCn1ccnc1)c1cc2[nH]ccc2cc1Cl	Non-Toxic	–
CC(C)CN1CCC(N)CC1	Non-Toxic	–
CCCCN1CCC(CN)C1 (stereo not given)	Non-Toxic	–
CCN(CC)C1CCC(NC(=O)c2cc3[nH]ccc3cc2Cl)CC1 (stereo not given)	Non-Toxic	Activity [7]: Non-Toxic; Activity [8]: inactive
CC1CCN(CCCN)CC1	Non-Toxic	–
C#CCOc1cccc(-c2ccc(NC(=O)C3=C(C(=O)O)CCC3)c(F)c2)c1	–	Emax [11]: 134%; Emax [12]: 177%
CN(C)CCOc1ccc(Cl)cc1NC(=O)c1cc2c(ccn2C)cc1Cl	–	Kd [10]: 1 µM; EC50 [6]: 16 µM
NC(=O)CC1(N)CCCCC1	Non-Toxic	–
CCN1CCN(c2ccc(Cl)cc2N)CC1	Non-Toxic	–
Nc1ccccc1NCCCn1ccnc1	Non-Toxic	–
CCN1CCN(c2ccc(Cl)cc2NC(=O)c2cc3[nH]ccc3cc2Cl)CC1	Non-Toxic	–
CCN(CC)CC1CCCCC1N (stereo not given)	Toxic	–
NCc1ccc2cc[nH]c2c1	Non-Toxic	–
CCN(CC)CC1CCCCC1NC(=O)c1cc2[nH]ccc2cc1Cl (stereo not given)	Non-Toxic	–
NCCC12CCCN1CCC2	Non-Toxic	–
CN(C)CCc1ccc(CN)cc1	Non-Toxic	–
NCCN1CCC2CCCCC2C1 (stereo not given)	Non-Toxic	–
CC(C)CN1CCC(NC(=O)c2cc3[nH]ccc3cc2Cl)CC1	Non-Toxic	–
CCCCN1CCC(CNC(=O)c2cc3[nH]ccc3cc2Cl)C1 (stereo not given)	Non-Toxic	Kd [10]: 16 µM; EC50 [6]: 28 µM
NCc1cc(N)cc(C(F)(F)F)c1	Non-Toxic	–
